High-throughput results: PubChem, several laboratories
This is a sample that favours compounds with a hit; in the whole collection about 1.7% have one here.
TbMetRS inhib: Trypanosoma brucei MetRS inhibition. purified T. brucei MetRS, ATP depletion, Kinase-Glo luminescence. inhibition, % at 11.9 µM. 0.4% of 360,000 active;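 active = inhibition above a per-plate cutoff of the control wells' mean inhibition plus 3 SD, cut at about 5.5% in these data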;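 note: 0% = DMSO wells median and 100% = median of wells with control inhibitor compound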
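Dosing: 11.9 µM compound single dose, 0.9% DMSO; Assay system: purified T. brucei MetRS enzyme; Measured by: Kinase-Glo luciferase luminescence reporting remaining unconsumed ATP; Schedule: 15 min plus 2 h at 25 °C.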
IDE act: boosts human insulin-degrading enzyme activity in HEK cells; P14735; FAbeta-B cleavage, fluorescence polarization; 0% vehicle, 100% cell-free pure enzyme wells; activation, % at 5.96 µM; 0.073% of 340,000 active;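 active = activation above the mean of all tested compounds plus 3 SD, set per screening campaign, cut at about 17% in these data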
Target sequence (P14735 whole entry, looked up): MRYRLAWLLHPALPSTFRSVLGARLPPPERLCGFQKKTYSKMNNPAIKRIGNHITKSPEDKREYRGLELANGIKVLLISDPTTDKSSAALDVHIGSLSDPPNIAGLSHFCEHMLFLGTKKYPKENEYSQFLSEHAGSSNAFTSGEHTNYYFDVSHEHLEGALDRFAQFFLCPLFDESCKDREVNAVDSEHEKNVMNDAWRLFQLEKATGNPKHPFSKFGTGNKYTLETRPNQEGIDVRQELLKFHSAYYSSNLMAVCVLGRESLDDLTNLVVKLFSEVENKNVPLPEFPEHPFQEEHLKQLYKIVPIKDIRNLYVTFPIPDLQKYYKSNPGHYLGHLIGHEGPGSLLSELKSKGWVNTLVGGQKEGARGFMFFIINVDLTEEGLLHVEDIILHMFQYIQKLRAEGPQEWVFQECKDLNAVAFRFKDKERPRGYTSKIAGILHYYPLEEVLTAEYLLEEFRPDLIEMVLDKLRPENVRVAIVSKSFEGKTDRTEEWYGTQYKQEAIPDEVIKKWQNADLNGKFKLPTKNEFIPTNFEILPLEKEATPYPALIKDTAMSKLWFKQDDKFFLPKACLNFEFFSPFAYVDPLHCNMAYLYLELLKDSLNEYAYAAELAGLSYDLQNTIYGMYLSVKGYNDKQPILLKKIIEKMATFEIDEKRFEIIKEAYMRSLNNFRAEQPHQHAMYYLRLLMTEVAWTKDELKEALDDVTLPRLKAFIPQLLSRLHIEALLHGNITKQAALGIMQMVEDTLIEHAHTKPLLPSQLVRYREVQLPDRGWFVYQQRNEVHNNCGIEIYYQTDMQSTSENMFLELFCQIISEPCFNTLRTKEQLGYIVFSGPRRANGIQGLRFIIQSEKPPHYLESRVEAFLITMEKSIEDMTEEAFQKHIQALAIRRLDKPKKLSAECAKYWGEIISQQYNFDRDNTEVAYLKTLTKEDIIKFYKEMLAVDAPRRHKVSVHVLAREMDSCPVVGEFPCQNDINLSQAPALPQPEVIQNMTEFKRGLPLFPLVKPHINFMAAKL
HNF4A DNA FP: change in binding of human HNF4 alpha to DNA | 0.3% of 360,000 active | P41235 | HNF4a-FITC DNA binding, fluorescence polarization, 1 h | activity change, % at 10 µM; in the data active = activity change above about 30%, passing the limit was not always enough
CSN inh: blocks human CSN-mediated cullin deneddylation; Q92905; Purified CSN, SCF-Nedd8-OG deneddylation, fluorescence polarization; inhibition, % at 12.5 µM; 0.38% of 360,000 active; AID 651999;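 active = pattern-corrected inhibition above about 35%, with an unprinted fluorescence ratio check between 0.5 and 1.5, limit read from the data, passing the limit was not always enough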;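 note: 0% = enzyme with substrate and 100% = substrate without enzyme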
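Test system: purified human Csn5 enzyme expressed in HEK293T cells. Amount: 0.24 nM enzyme. Reagent: SCFSkp2-Nedd8OG substrate at 10 nM final. Schedule: 90 min incubation of compound, enzyme and substrate at room temperature. Detection: fluorescence polarization. Read-out: % inhibition of substrate cleavage by Csn5.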
IDE inh: inhibitors of human insulin-degrading enzyme in cells | P14735 | HEK cells, FAbetaB cleavage, fluorescence polarization | inhibition, % at 5.59 µM | 0.41% of 320,000 active | AID 434962;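 active = percent inhibition above the average of all tested compounds plus 3 SD, set per screening campaign, cut at about 16% in these data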;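 note: IDE supplied by intact live HEK cells; FP after avidin binding of uncleaved biotin substrate so inhibition keeps polarization high; 0% = DMSO wells and 100% = 60 µM reference IDE inhibitor Ii1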
TPT1 inh: inhibitors of Candida albicans tRNA 2'-phosphotransferase TPT1; recombinant caTPT1, FP RNA substrate dephosphorylation; inhibition, % at 5 µM; 0.81% of 300,000 active;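 active = inhibition above the mean of all tested compounds plus 3 SD, set per screening campaign, cut at about 24% in these data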;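 note: plate controls were DMSO alone for no effect and ferristatin control at 100 nM for full effect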
The depositor's hits bear a star; . = not tested or not shown; + = active, no number.

SMILES | TbMetRS inhib | IDE act | HNF4A DNA FP | CSN inh | IDE inh | TPT1 inh
O=C(NCc1ccc(F)cc1)c1cccc2c1C(=O)c1ccc(N3CCC(N4CCCCC4)CC3)cc1S2(=O)=O | -1 | . | 56 | 45* | . | .
Brc1ccccc1OCCCCCN1CCCC1 | . | . | . | . | 3 | 2
COC(=O)CCCn1cc(CN2CC(N(C)C)CS2(=O)=O)nn1 (stereo not given) | 0 | . | -1 | -1 | . | .
CN1C=CC=C/C1=C1/N=C(c2ccccc2)OC1=O | -1 | 6 | 2 | 1 | 0 | -1
O=C1/C(=C/c2ccc3c(c2)OCO3)Oc2cc(OCC(=O)N3CCC[C@H]3C(=O)O)ccc21 | 0 | 7 | 1 | 5 | 3 | 10
C#CCOCCOCCOCCNc1nc(N2CCN(C(=O)CCCCCCCCCCNC(=O)[C@H](CCCCN)n3cc(CCO)nn3)CC2)nc(N2CCN(C(=O)CCCCCCCCCCNC(=O)[C@H](CCCN=C(N)N)n3cc(C[C@@H](C)CC)nn3)CC2)n1 | 0 | 40* | 164 | 109* | 1 | 5
Cc1oc(S(=O)(=O)N2CCCCC2)cc1NC(=O)Nc1ccc(Cl)cc1 | 2 | 1 | 2 | 0 | 6 | 0
COc1ccc2c(c1)c(=O)oc1c(C)c(OCC(=O)N3CCc4ccccc4C3)ccc12 | 0 | -2 | -9 | 36* | 0 | 1
Cc1ccc(NS(=O)(=O)c2csc(C(N)=O)c2)cc1C | 1 | 0 | -2 | -2 | 5 | 1
Cc1ccc(S(=O)(=O)N2[C@@H](c3ccc(Cl)cc3)C(C(=O)OC(C)(C)C)=CC[C@H]2c2ccc(Cl)c(Cl)c2)cc1 | 0 | . | -4 | 144* | . | .
COc1ccc(-c2cc(C(=O)NN)[nH]n2)cc1 | -2 | 4 | 0 | 0 | 0 | -4
Cc1ccc2nc(-c3ccccn3)c(Nc3ccccc3C)n2c1 | -1 | 3 | 39* | -2 | 0 | -3
CCN1CCN(CCNC(=O)c2ccc(/C=C3/Sc4ccccc4N(Cc4cccc(Cl)c4)C3=O)cc2)CC1 | -1 | 38* | 8 | 5 | 6 | -1
CCCCCCCCC(=O)c1c(OC)oc(C=O)cc1=O | 0 | . | 92 | 68* | . | .
Cc1cc(F)cc(-c2cc(C(=O)NCc3ccccn3)[nH]n2)c1 | 0 | . | -3 | 2 | . | .
O=C(NCC1CCCO1)c1cc(-c2ccc(F)cc2)no1 (stereo not given) | -1 | -1 | 1 | -2 | -5 | -1
Cc1cccc(OCC(=O)Nc2nccs2)c1C | -1 | -1 | 3 | 1 | 3 | -1
CCOC(=O)c1sc(NC(=O)/C=C/c2c(F)cccc2Cl)nc1C | 0 | -3 | 34* | -4 | -1 | 0
CC(C)NC(=O)C1(C)CCN1Cc1ccc(Cl)cc1 (stereo not given) | 0 | . | -1 | -5 | . | .
Nc1nc(Cl)cc(N2CCC(c3cc(-c4ccc(Cl)cc4Cl)n[nH]3)CC2)n1 | 21* | -8 | 4 | 3 | 13 | 2
CCc1ccc(Nc2n[n+](-c3ccccc3)c(-c3ccc(OCc4ccccc4)cc3)s2)cc1 | 0 | -2 | -5 | 7 | 1 | -1
COc1ccc(CNC(=O)CCC(=O)c2ccc(F)cc2)cc1OC | 0 | -1 | 1 | 66* | 0 | .
CCCCNC(=O)C1(C)CCCCN1C(=O)c1ccc(OC)c(C(F)(F)F)c1 (stereo not given) | 0 | . | -1 | -3 | . | .
CCOC(=O)C1=CCN(S(=O)(=O)c2ccccc2)C1c1ccccc1 (stereo not given) | 0 | . | -1 | 121* | . | .
COc1ccc(-c2nc3ccc(N4CCCC4)cc3c(=O)[nH]2)cc1OC | 0 | -2 | 7 | 113* | 1 | 0
SMILES | TbMetRS inhib | IDE act | HNF4A DNA FP | CSN inh | IDE inh | TPT1 inh
CCN1/C(=C/C=C2/SC(=Nc3cccc4ncccc34)N(C)C2=O)Sc2ccccc21 | -1 | -18 | 104 | 50* | . | .
O=C(NCc1ccccc1F)c1cccc(S(=O)(=O)NCc2ccccc2)c1 | 0 | 1 | 0 | -1 | 5 | 2
c1ccc2c(c1)ncn2-c1ncnc2sc3c(c12)CCCC3 | 0 | 1 | -3 | 5 | 0 | -3
COc1ccccc1C1CC(c2cccc(NS(C)(=O)=O)c2)=NN1S(=O)(=O)c1ccccc1 (stereo not given) | 0 | 0 | 81* | 22 | -2 | 1
CSc1ccc(S(=O)(=O)NCc2ccc(Cl)cc2Cl)cc1 | 7.5* | 4 | 1 | 10 | 5 | 1
O=c1ccc(-c2ccc(S(=O)(=O)NCc3cccc(Br)c3)s2)n[nH]1 | 0 | 5 | 36* | -4 | 7 | -2
CNC(=S)N(Cc1cccs1)Cc1cc2cc(OC)ccc2[nH]c1=O | 0 | 34* | -3 | -4 | 6 | -1
Cc1ccccc1NS(=O)(=O)c1ccc2c(c1)CCC(=O)N2 | -1 | . | 2 | -3 | . | .
O=C(OCC(=O)N1CCN(Cc2ccccc2)CC1)c1cc(Cl)ccc1[N+](=O)[O-] | 0 | 3 | 1 | -2 | 0 | .
